Test results taken from PubChem BioAssay AID463191 (Sanford-Burnham Center for Chemical Genomics, 2010).
Active and inactive are the calls of the source.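 Rule for the calls: active = compounds whose mean IC50 across repeat dose response tests falls below a set limit; inactive = the rest.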

These compounds were tested on AML12 mouse hepatocytes, BODIPY lipid droplet imaging (assay: hepatocyte lipid droplet accumulation inhibitors, dose response, imaging, AML12 mouse hepatocytes, high-content (AID 463191)). Details: cells loaded with 100 µM oleic acid.
In short: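 Material: mouse AML12 hepatocytes; dosing: Seven-point series from 32 to 0.5 µM, 0.32% DMSO; schedule: ~20 h pre-growth at 37 °C, overnight treatment; benchmarks: Triacsin-C at 5 µM as positive control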

| Structure (SMILES) | IC50 |
| --- | --- |
| CCCCCCn1c(N2CCN(c3ccccc3)CC2)nc2c1c(=O)[nH]c(=O)n2C | 2460 nM |
| CCOc1cc2c(cc1OCC)C(c1ccccc1OC)OC(=O)C2 (stereo not drawn) | > 32000 nM (inactive) |
| CCOc1ccc(CCNC(=O)COC(=O)c2cc([N+](=O)[O-])ccc2N2CCOCC2)cc1OCC | 3000 nM |
| CCOc1ccccc1NC(=O)CCC(=O)Nc1ccccc1OCC | 4180 nM |
| CC(=O)Nc1ccc(-c2csc(NC(=O)Cc3ccccc3F)n2)cc1 | 5100 nM (inactive) |
| CCOc1ccc(CCNC(=O)CN2C(=O)c3cccnc3Oc3ccc(C)cc32)cc1OCC | < 500 nM |
| COc1ccc(CCNC(=O)c2cc3c(F)cccc3s2)cc1OC | 5420 nM (inactive) |
| COc1ccc2c(c1)c(CC(=O)Nc1ccc(C)cc1)c(C)n2C(=O)c1ccc(Cl)cc1 | < 500 nM |
| COc1ccc(CC(=O)Nc2oc(-c3ccccc3)c(-c3ccccc3)c2C#N)cc1OC | 1260 nM |
| CCOc1ccc(CCNC(=O)CCCn2c(=O)c3cccn3c3cccnc32)cc1OCC | 1880 nM |
| O=C(NCc1ccccc1)C(c1ccccc1F)N(C(=O)c1csnn1)C1CCCC1 (stereo not drawn) | 3490 nM |
| Cc1ccc(-n2nc3c(=O)n(C(C)C(=O)NCCc4cccs4)nc(C)c3c2C)cc1 (stereo not drawn) | 3220 nM |
| CCC(C(=O)NCCc1ccccc1OC)n1nc(C)c2c(C)n(-c3ccccc3)nc2c1=O (stereo not drawn) | 3260 nM |
| CCOc1ccc(CN(C)C(=O)CNC(=O)c2ccc(Br)o2)cc1OC | 3880 nM |
| CCOc1ccc(CCNC(=O)CS(=O)Cc2nc(-c3ccc(OC)c(OC)c3)oc2C)cc1OCC (stereo not drawn) | 7640 nM (inactive) |
| COc1ccc(-c2csc(NC(=O)c3ccc(OCC(=O)N4CCOCC4)c(OC)c3)n2)cc1OC | 1900 nM |
| CCOc1ccc(C2=NNC(c3cccs3)=Nc3ccc(OC)cc32)cc1OCC | 8700 nM (inactive) |
| CCOc1ccc(CCNC(=O)C(C)n2nc(C)n3c(cc4occc43)c2=O)cc1OCC (stereo not drawn) | 3610 nM |
| CCOc1ccc(CCNC(=O)CCC(=O)N2CCOc3ccccc32)cc1OCC | 830 nM |
| CCCN1C(=O)/C(=C\C=C2\N(CC)c3ccccc3C2(C)C)SC1=S | < 500 nM |
| CCOc1ccc(NC(=O)CCSc2nc3c(c(CC)c2C#N)C(=O)CC(C)(C)C3)cc1 | 1770 nM |
| CCOc1ccccc1Nc1nnc(SCC(=O)Nc2nc(-c3ccc(OC)cc3)cs2)s1 | 1020 nM |
| CCOc1ccc(CCNC(=O)Nc2ccccc2)cc1OCC | 583 nM |
| CCNC(=S)N1CCc2cc(OC)c(OC)cc2C1COc1ccccc1OC (stereo not drawn) | 3770 nM |
| CCC(C)(C)NC(=O)C(c1ccc(OC)cc1)N(Cc1cccs1)C(=O)CCC(=O)Nc1cc(C)on1 (stereo not drawn) | 2240 nM |

| Structure (SMILES) | IC50 |
| --- | --- |
| O=C(NC1CCCc2c1cnn2-c1cc(F)cc(F)c1)c1ccccn1 (stereo not drawn) | 1550 nM |
| CCOc1ccc(CCNC(=O)Nc2ccccc2C)cc1OCC | 2030 nM |
| Nc1nc(-c2ccccc2)c(N=Nc2cccc3ccccc23)s1 | 525 nM |
| CC1=C(C(=O)NC2CCCc3c2cnn3-c2cccc(C)c2C)OCCO1 (stereo not drawn) | 11800 nM (inactive) |
| CCOC(=O)c1ccc(NC(=O)CSc2nc3c(c(=O)n2-c2ccccc2OC)SCC3)cc1 | 1840 nM |
| CCOc1ccc(CCNC(=O)COC(=O)c2ccc(OC)c(OC)c2OC)cc1OCC | < 500 nM |
| CCOc1ccc(CCNC(=O)CCC(=O)N2CCSc3ccccc32)cc1OCC | < 500 nM |
| COc1ccc(-c2csc(NC(=O)c3ccc(OCC(=O)N4CCOCC4)c(OC)c3)n2)cc1 | 782 nM |
| CCN(CC(=O)Nc1c(F)cccc1F)C(=O)CCCc1c[nH]c2ccccc12 | 1890 nM |
| CCCOc1ccc(/C=N/Nc2ccccc2[N+](=O)[O-])c(OCCC)c1 | < 500 nM |
| CC1CC(C)CN(C(=O)c2ccc3c(c2NCCO)C(=O)c2ccccc2C3=O)C1 (stereo not drawn) | 687 nM |
| COc1cccc(NC(=O)CSc2nc3ccccc3nc2N2CCCC2)c1 | 5260 nM (inactive) |
| CC(C)OC(=O)/C(=C/c1ccc2c(c1)c1ccccc1n2C)NC(=O)c1ccccc1 | 1800 nM |
| CCCC1(c2ccccc2)NC(=O)N(CC(=O)Nc2cc(C)ccc2OC)C1=O (stereo not drawn) | > 32000 nM (inactive) |
| CC(Sc1nnc(Nc2ccccc2)s1)C(=O)Nc1nc(-c2ccccc2)cs1 (stereo not drawn) | 5770 nM (inactive) |
| CCOc1ccc(CCNC(=O)CS(=O)Cc2nc(-c3ccccc3C)oc2C)cc1OCC (stereo not drawn) | 5360 nM (inactive) |
| CCOc1ccc(NC(=O)CSc2nc3ccccc3nc2N2CCCC2)cc1 | 1770 nM |
| CCOc1ccccc1NC(=O)CCCNC(=O)Cn1cnc2sc(C)c(C)c2c1=O | 7090 nM (inactive) |
| C/C(=N\Nc1ccc(S(=O)(=O)Nc2ccccc2)cc1[N+](=O)[O-])c1ccc(N2CCOCC2)cc1 | 1280 nM |
| CCN(CC)c1ccc(NC(=O)CCc2nnc3ccc(N4CCCC4)nn23)c(C)c1 | 2350 nM |
| COc1ccc(NC(=O)CN2C(=O)NC(c3ccccc3)(c3ccccc3)C2=O)cc1OC | 1600 nM |
| CCOc1ccc(CN(C)C(=O)CNC(=O)Cc2cccc3ccccc23)cc1 | 566 nM |
| COc1ccc(CNC(=O)CN2C(=O)NC(C)(c3cccc4ccccc34)C2=O)cc1OC (stereo not drawn) | 2320 nM |
| Cc1ccc(NC(=O)CSc2nc3ccccc3nc2N2CCCC2)cc1 | 2110 nM |
| CCOc1ccc2nc(-c3ccccc3)nc(SCC(=O)Nc3ncc(C)s3)c2c1 | < 500 nM |

| Structure (SMILES) | IC50 |
| --- | --- |
| CCOc1ccc(CCNC(=O)CSc2cc(=O)n(C)c3ccccc23)cc1OCC | 823 nM |
| CCc1ccc(NC(=O)CSc2nnc(C)c(=O)n2N)cc1 | 1480 nM |
| O=C(CSCC(=O)N1CCCc2ccccc21)Nc1nc(-c2ccccc2)cs1 | 4240 nM |
| CCOc1ccc(CCNC(=O)CCS(=O)(=O)c2ccc(C)cc2)cc1OCC | 1850 nM |
| CCOc1ccc(C(C)NC(=O)Cc2ccccc2)cc1OCC (stereo not drawn) | > 32000 nM (inactive) |
| CCOc1ccc(CCNC(=O)CSc2cc(=O)n(C)c3cc(Cl)ccc23)cc1OCC | 708 nM |
| CCCCNC(=O)c1ccc2c(c1)N(C)C(=O)c1ccccc1S2 | 6880 nM (inactive) |
| CCCOc1ccc(C(=O)OCC(=O)NCCc2ccc(OCC)c(OCC)c2)cc1OC | 593 nM |
| CC(C)COc1cccc(-c2cc(C(=O)Nc3ccon3)c3ccccc3n2)c1 | 3830 nM |
| O=C1C(NS(=O)(=O)c2ccccc2)=C(N2CCN(c3ccc(F)cc3)CC2)C(=O)c2ccccc21 | 1780 nM |
| CCOc1ccccc1NC(=O)C1CCN(C(=O)NCc2ccccc2)CC1 | < 500 nM |
| CCOc1ccc(CC(=O)Nc2ccc(NC(=O)c3ccco3)cc2)cc1OCC | 2350 nM |
| CCOC(=O)c1ccc(S(=O)(=O)NCC(c2ccc(N(C)C)cc2)c2c[nH]c3ccccc23)cc1 (stereo not drawn) | 927 nM |
| COc1ccc(CCNC(=O)c2cc(-c3ccccc3)c(N3CCOCC3)s2)c(OC)c1OC | < 500 nM |
| CCOc1ccc(CCNC(=O)C2(c3ccccc3)CC2)cc1OCC | 3910 nM |
| CCCCN(C(=O)CCC(=O)Nc1cc(C)on1)C(C(=O)NC1CCCC1)c1ccc(OCC)cc1 (stereo not drawn) | 4070 nM |
| CCC(C)(C)NC(=O)C(c1ccc(OC)cc1)N(CC1CCCO1)C(=O)CCC(=O)Nc1cc(C)on1 (stereo not drawn) | 3440 nM |
| CCOc1ccc(C(=O)CCC(=O)NCC(=O)OCc2ccccc2)cc1OCC | 8000 nM (inactive) |
| COc1ccc(C(C(=O)NC(C)(C)C)N(Cc2ccc(F)cc2)C(=O)CCC(=O)Nc2cc(C)on2)cc1 (stereo not drawn) | 2040 nM |
| Cc1ccc(CNC(=O)CCCc2c[nH]c3ccccc23)cc1 | 11200 nM (inactive) |
| C=CCOc1ccc(-c2nc3c(c(=O)[nH]c(=O)n3Cc3ccccc3)n2CCCOC)cc1 | 2980 nM |
| CCCCCn1c(N)c(-c2nc3ccccc3s2)c2c([N+](=O)[O-])nn(CC)c(=O)c21 | 7460 nM (inactive) |
| CCCc1nc2ccccc2c(C(=O)OC(C)C(=O)NCc2ccc3c(c2)OCO3)c1CC (stereo not drawn) | 1970 nM |
